Experimental data taken from publication PMC4201343 (ACS Chemical Biology, 2014).
Counter-ions that a name gives are not always drawn.

Assays:
HCV NS3h = biological target: T1, HCV NS3h (Hepatitis C virus genotype 1b, UniProt Q9WMX2); experiment: FP-based binding assay, NS3h displacement from Cy5-dT15 DNA; set-up: species or system hepatitis C virus genotype 1b (con1); conditions: for ability to inhibit HCV helicase binding to DNA (in words): compared with ebselen; for NS3h (% I): percent inhibition of NS3h binding to Cy5-dT15: 100 μM of each compound; for inhibition at 100 µM: read-out: NS3h (% I): percent inhibition of NS3h binding to Cy5-dT15, 100 μM of each compound
T1 sequence (Q9WMX2 1190-1657 limits assumed): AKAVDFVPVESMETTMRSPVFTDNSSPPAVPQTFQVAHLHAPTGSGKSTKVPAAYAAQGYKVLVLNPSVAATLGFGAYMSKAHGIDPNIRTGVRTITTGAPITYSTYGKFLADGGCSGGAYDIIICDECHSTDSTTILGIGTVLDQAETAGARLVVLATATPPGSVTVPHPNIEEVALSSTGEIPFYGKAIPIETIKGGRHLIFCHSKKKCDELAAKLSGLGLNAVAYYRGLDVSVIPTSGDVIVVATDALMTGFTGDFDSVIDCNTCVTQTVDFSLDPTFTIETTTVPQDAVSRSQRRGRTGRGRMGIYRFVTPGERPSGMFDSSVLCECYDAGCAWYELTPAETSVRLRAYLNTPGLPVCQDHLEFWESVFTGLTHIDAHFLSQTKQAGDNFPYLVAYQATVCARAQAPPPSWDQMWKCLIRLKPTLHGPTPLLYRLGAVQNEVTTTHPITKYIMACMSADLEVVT
Method in brief: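 Fluorescence polarization with Cy5-dT15 and NS3h: excitation 635 nm; parallel and perpendicular emission read at 667 nm; G-factor taken from probe-only wells. % inhibition normalized to DMSO-only (negative) and 200 nM dT20 or 100 μM primuline (positive) controls. Single-point tests at 100 μM. IC50 is the concentration displacing 50% of NS3h from DNA. Reversibility: 10 μM NS3h preincubated 1 h with test compound, then diluted 100–100 000-fold into Cy5-dT15 and compared with untreated controls.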

[1] = system: HCV genotype 2a isolate (JFH1); conditions: 20 μM of each compound; ref Gastaminza et al.[9]; cited from earlier work
E. coli SSB = E. coli SSB (Escherichia coli, UniProt P0AGE0); experiment: FP-based binding assay with SSB in place of NS3h; conditions: for SSB (% I): percent inhibition of SSB binding to Cy5-dT15: 100 μM of each compound; for inhibition at 100 µM: read-out: SSB (% I): percent inhibition of SSB binding to Cy5-dT15; for SSB binding inhibition relative to NS3h binding inhibition: 100 μM
Sequence of E. coli SSB (P0AGE0 2-178 limits assumed): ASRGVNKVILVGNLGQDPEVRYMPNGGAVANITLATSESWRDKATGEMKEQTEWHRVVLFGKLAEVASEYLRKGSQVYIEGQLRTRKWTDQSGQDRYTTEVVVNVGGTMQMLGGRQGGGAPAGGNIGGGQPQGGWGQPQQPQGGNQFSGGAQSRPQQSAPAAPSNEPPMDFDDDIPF
Method in brief: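 Fluorescence polarisation assay with E. coli SSB in place of NS3h, using Cy5-dT15 (or Cy5-rU15 for titrations). Screen compounds were pin-transferred to 100 μM final, 1% DMSO. Excitation 635 nm, emission 667 nm; G-factor from probe-only wells. Percent inhibition was normalised to DMSO and to unlabeled dT20 or 100 μM primuline controls.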

[2] = system: HCV Con1/1b Rluc subgenomic replicon in Huh-7.5 cells; experiment: HCV subgenomic replicon assay; assay type: cell-based, hepatitis C virus genotype 1b; conditions: for antiviral potency relative to ebsulfur/ebselen (times more potent): replicon; for therapeutic index (CC50/EC50): replicon EC50 and Huh7.5 CC50
Method in brief: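 Huh-7.5 cells carrying a stable genotype 1b Con1 Renilla luciferase subgenomic replicon (kept in 0.25 mg/mL Geneticin) were seeded at 10 × 10^3 per well. Two-fold compound series, 0.5% final DMSO, 3 days at 37 °C, 5% CO2. Washed cells were lysed and Renilla luminescence read. EC50 is the concentration halving Rluc; CC50 comes from a parallel CellTiter-Glo viability run; three independent titrations.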

SMILES	NS3h (% I): percent inhibition of NS3h binding to Cy5-dT15 (HCV NS3h)	HCV (% I): percent inhibition of HCV replication in cells [1] [%]	SSB (% I): percent inhibition of SSB binding to Cy5-dT15 (E. coli SSB) [%]	also measured
Cn1c2ccccc2c(=O)n1-c1ccccc1 [compound 15, 1-Methyl-2-phenyl-1H-indazol-3(2H)-one]	–	–	–	ability to inhibit HCV helicase binding to DNA (in words) (HCV NS3h): complete loss of activity
O=C(CCn1sc2ccccc2c1=O)Nc1ccccc1 [compound 13, 3-(3-Oxobenzo[d]isothiazol-2(3H)-yl)-N-phenylpropanamide]	–	–	–	decrease in the ability to inhibit HCV helicase (longer linker) (HCV NS3h; relative to peptide-linker analogues): 10 fold
C=CC1=C(C(=O)O)N2C(=O)[C@@H](NC(=O)C(=NO)c3csc(N)n3)[C@H]2SC1 [Spectrum 001824]	11%	5.8	96	–
COc1cccc2c1C(=O)c1c(O)c3c(c(O)c1C2=O)C[C@@](O)(C(=O)CO)C[C@@H]3O[C@H]1C[C@H](N)[C@H](O)[C@H](C)O1 [Doxorubicin Hydrochloride]	–	100	–	inhibition at 100 µM (HCV NS3h): 8%; inhibition at 100 µM (E. coli SSB): 90%
O=c1c2cc(F)c(F)cc2sn1-c1ccccc1 [compound 2, 5,6-Difluoro-2-phenylbenzo[d]isothiazol-3(2H)-one]	–	–	–	antiviral potency relative to ebsulfur/ebselen (times more potent) [2]: ~10 times; therapeutic index (CC50/EC50) [2]: ~1
CCCCCCCCCOc1ccc2[nH]cc(CCN)c2c1 [5-Nonyloxy-tryptamine]	–	100	–	inhibition at 100 µM (HCV NS3h): -8%; inhibition at 100 µM (E. coli SSB): 67%
CS(=O)(=O)Nc1ccc(Cc2noc(-c3ccc4[nH]cc(CCN)c4c3)n2)cc1.O [L 694247]	3%	<0	37	–
C=CC1=C(C(=O)O)N2C(=O)[C@@H](NC(=O)C(=NOCC(=O)O)c3csc(N)n3)[C@H]2SC1.O [HMS2052E19]	28%	<0	95	SSB binding inhibition relative to NS3h binding inhibition (E. coli SSB): 3–4 times
Cl.NC1CCN(c2cccc(Cl)n2)CC1 [SR 57227A]	–1%	12	133	–
O=c1cc(-c2ccccc2)sn1-c1ccccc1 [compound 14, 2,5-Diphenylisothiazol-3(2H)-one]	–	–	–	ability to inhibit HCV helicase binding to DNA (in words) (HCV NS3h): complete loss of activity
CC(O)CO.N[C@@H](C(=O)N[C@@H]1C(=O)N2C(C(=O)O)=C(CSc3cn[nH]n3)CS[C@H]12)c1ccc(O)cc1 [Seapuron]	22%	<0	56	SSB binding inhibition relative to NS3h binding inhibition (E. coli SSB): 3–4 times
O=C1c2c(O)ccc(O)c2C(=O)c2c(NCCNCCO)ccc(NCCNCCO)c21 [Mitoxantrone]	–	–	–	NS3h (% I): percent inhibition of NS3h binding to Cy5-dT15 (HCV NS3h; 100 µM): 125%; NS3h (% I): percent inhibition of NS3h binding to Cy5-dT15 (HCV NS3h; listed as mitoxantrone, 100 µM): more than 50%; inhibition at 100 µM (E. coli SSB): 121%
CN(C)[C@@H]1C(O)=C(C(=O)NCN2CCCC2)C(=O)[C@@]2(O)C(O)=C3C(=O)c4c(O)cccc4[C@@](C)(O)[C@H]3C[C@@H]12 [Rolitetracycline]	–	<0	–	inhibition at 100 µM (HCV NS3h): -4%; inhibition at 100 µM (E. coli SSB): 45%
O=c1c2ccc(Br)cc2sn1-c1ccccc1 [compound 3, 6-Bromo-2-phenylbenzo[d]isothiazol-3(2H)-one]	–	–	–	antiviral potency relative to ebsulfur/ebselen (times more potent) [2]: ~10 times; therapeutic index (CC50/EC50) [2]: ~1
